A value given as a limit tells only on which side of the number the result lay.

What all share (assay type): cell-based
Experiment [1] has as its target Somatostatin receptor type 5 (Homo sapiens, UniProt P35346). Put plainly: Binding affinity towards human sst5 receptor expressed in CHO-K1 cells. Summed up: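 Radioligand was labelled SRIF28. Points were run in triplicate, with at least two independent experiments per compound.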
In experiment [2] the target is Somatostatin receptor type 4 (Homo sapiens, UniProt P31391). As to the kind of experiment: Binding affinity towards human sst4 receptor expressed in CHO-K1 cells. Summed up:
(§1)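 Competitive radioligand binding. Each point was run in triplicate, and each compound was tested in at least two separate experiments.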

Experiment [3] has as its target Somatostatin receptor type 3 (Homo sapiens, UniProt P32745). As to the kind of experiment: Binding affinity towards human sst3 receptor expressed in CHO-K1 cells. Summed up: as §1
The target in experiment [4] is Somatostatin receptor type 2 (Homo sapiens, UniProt P30874). As to the kind of experiment: Binding affinity towards human sst2 receptor expressed in CHO-K1 cells. Summed up:
as §1

Experiment [5] addresses Somatostatin receptor type 1 (Homo sapiens, UniProt P30872). Put plainly: Binding affinity towards human sst1 receptor expressed in CHO-K1 cells. Summed up:
as §1

Sequence of Somatostatin receptor type 5 (P35346 whole entry): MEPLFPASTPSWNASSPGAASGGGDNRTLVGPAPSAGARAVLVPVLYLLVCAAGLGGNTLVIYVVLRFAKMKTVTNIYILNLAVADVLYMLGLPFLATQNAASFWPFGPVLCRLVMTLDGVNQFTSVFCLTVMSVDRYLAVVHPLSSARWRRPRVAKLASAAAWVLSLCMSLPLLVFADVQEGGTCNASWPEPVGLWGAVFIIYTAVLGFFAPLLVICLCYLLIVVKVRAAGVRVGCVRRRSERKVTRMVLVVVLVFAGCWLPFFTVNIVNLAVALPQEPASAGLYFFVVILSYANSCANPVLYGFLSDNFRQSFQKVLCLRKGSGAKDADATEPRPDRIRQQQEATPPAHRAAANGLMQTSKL
Sequence of Somatostatin receptor type 2 (P30874 whole entry): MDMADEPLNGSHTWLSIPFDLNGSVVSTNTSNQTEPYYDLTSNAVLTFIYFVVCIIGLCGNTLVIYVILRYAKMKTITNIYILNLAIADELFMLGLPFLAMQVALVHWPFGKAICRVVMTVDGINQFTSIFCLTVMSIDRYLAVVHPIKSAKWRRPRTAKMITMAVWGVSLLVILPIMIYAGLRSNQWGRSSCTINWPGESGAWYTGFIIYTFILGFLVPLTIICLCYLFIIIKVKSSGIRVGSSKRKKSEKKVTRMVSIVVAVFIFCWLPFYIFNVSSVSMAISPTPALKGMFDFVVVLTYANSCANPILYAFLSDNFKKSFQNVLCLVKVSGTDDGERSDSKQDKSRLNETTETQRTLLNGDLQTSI
Sequence of Somatostatin receptor type 1 (P30872 whole entry): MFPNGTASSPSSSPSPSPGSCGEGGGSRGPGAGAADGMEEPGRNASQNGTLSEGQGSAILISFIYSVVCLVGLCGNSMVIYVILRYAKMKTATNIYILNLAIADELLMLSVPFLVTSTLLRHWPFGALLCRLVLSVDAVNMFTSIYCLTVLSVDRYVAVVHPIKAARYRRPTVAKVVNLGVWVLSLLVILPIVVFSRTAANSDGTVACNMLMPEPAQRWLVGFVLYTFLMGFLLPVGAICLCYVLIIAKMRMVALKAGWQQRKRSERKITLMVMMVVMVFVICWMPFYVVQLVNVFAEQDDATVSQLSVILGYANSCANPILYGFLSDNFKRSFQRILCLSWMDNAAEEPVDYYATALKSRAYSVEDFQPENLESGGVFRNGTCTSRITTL
Sequence of Somatostatin receptor type 3 (P32745 whole entry): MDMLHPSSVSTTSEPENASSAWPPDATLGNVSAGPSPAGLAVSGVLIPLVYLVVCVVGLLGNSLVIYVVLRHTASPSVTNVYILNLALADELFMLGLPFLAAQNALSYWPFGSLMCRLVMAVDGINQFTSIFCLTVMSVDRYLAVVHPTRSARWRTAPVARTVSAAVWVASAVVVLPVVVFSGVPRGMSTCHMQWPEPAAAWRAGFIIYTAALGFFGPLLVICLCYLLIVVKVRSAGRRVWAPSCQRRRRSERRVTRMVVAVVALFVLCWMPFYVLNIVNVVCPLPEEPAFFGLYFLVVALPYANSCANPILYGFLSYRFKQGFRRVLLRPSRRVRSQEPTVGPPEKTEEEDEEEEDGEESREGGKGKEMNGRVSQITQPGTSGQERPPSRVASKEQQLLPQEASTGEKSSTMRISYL
Sequence of Somatostatin receptor type 4 (P31391 whole entry): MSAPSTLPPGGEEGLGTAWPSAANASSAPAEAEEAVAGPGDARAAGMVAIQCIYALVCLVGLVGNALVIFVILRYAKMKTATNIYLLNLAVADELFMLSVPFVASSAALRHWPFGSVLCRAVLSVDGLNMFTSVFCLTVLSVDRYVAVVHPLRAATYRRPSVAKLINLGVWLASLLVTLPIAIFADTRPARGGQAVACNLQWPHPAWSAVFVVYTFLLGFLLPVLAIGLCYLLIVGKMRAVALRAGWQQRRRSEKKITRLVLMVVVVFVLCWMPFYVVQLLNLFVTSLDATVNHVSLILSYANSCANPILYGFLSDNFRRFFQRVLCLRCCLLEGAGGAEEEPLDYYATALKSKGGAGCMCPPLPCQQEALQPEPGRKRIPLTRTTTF

`NCCCCCNC(=O)[C@@H](Cc1c[nH]c2ccccc12)NC(=O)N1CCC2(C=Cc3ccccc32)CC1`: the Ki (usually the equilibrium dissociation constant of an inhibitor or competing ligand from its target) in experiment [1] is > 10000 nM; in experiment [2], 6840 nM; in experiment [3] it was 2570 nM; in experiment [4], 46 nM; in experiment [5] it was 5380 nM.
For `NCC1CCCC(CNC(=O)[C@H](Cc2c[nH]c3ccccc23)NC(=O)N2CCC3(C=Cc4ccccc43)CC2)C1` (some centres undefined), the inhibition constant (Ki) was 5020 nM in experiment [1]; 2480 nM in experiment [2]; 3610 nM in experiment [3]; 4 nM in experiment [4]; 537 nM in experiment [5].
As for `NCCCCCCNC(=O)[C@H](Cc1c[nH]c2ccccc12)NC(=O)N1CCC2(C=Cc3ccccc32)CC1`, in experiment [4], affinity was put at a Ki of 225 nM.
`NC[C@@H]1CCC[C@H](CNC(=O)[C@H](Cc2c[nH]c3ccccc23)NC(=O)N2CCC3(C=Cc4ccccc43)CC2)C1`: the Ki in experiment [1] came out at 4470 nM; in experiment [2], 2000 nM; in experiment [3], 2950 nM; in experiment [4] it was 1.6 nM; in experiment [5] it was 1740 nM.
Take `NCCCNC(=O)[C@H](Cc1c[nH]c2ccccc12)NC(=O)N1CCC2(C=Cc3ccccc32)CC1`: affinity in experiment [4] was put at a Ki of 815 nM.
`NCCCCC(NC(=O)[C@@H](Cc1c[nH]c2ccccc12)NC(=O)N1CCC2(C=Cc3ccccc32)CC1)C(N)=O` (some centres undefined) returned an inhibition constant (Ki) in experiment [4] of 53 nM.
On to `NC[C@H]1CCC[C@@H](CNC(=O)[C@H](Cc2c[nH]c3ccccc23)NC(=O)N2CCC3(C=Cc4ccccc43)CC2)C1`, for which the Ki in experiment [1] was determined as 3320 nM; in experiment [2] it was 2180 nM; in experiment [3], 3690 nM; in experiment [4] it was 20 nM; in experiment [5], 2430 nM.
`NCCCCNC(=O)C(Cc1c[nH]c2ccccc12)NC(=O)N1CCC2(C=Cc3ccccc32)CC1` (centres undefined): the Ki in experiment [1] is > 10000 nM; in experiment [2], > 10000 nM; in experiment [3], 5690 nM; in experiment [5] it was 4260 nM.
`NCCCCC(NC(=O)[C@H](Cc1c[nH]c2ccccc12)NC(=O)N1CCC2(C=Cc3ccccc32)CC1)C(=O)O` (some centres undefined) gave an inhibitory constant (Ki) in experiment [4] of 1110 nM.
Same read-out and setting: as for `C[C@@H](O)[C@@H]1NC(=O)[C@H](Cc2ccccc2)NC(=O)[C@@H]2CCCN2C(=O)[C@H](Cc2ccc(O)cc2)NC(=O)[C@@H](Cc2c[nH]c3ccccc23)NC(=O)[C@H](CCCCN)NC1=O` (stereo in doubt), the figure is 0.5 nM.

These data come from ChEMBL document CHEMBL1131508, “Spiro[1H-indene-1,4'-piperidine] derivatives as potent and selective non-peptide human somatostatin receptor subtype 2 (sst2) agonists” (J Med Chem, 1998).
